Results as given in ChEMBL document CHEMBL1955790, “One pot synthesis and anticancer activity of dimeric phloroglucinols” (Bioorg Med Chem Lett, 2012).

Assays:
ACHN [1] = assay: Growth inhibition of human ACHN cells at 10 uM after 48 hrs by WST-8 assay; type: functional; details: read-out: GI
Method in brief: (§1)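 ATCC cells kept in DMEM with 10% FBS and antibiotics at 37 °C, 5% CO2. Seeded 5×10^3/well, incubated overnight, then treated with compound for 48 h against a DMSO vehicle control (≤0.1%). CCK-8 (WST-8) reduction by live-cell dehydrogenases read at 450 nm (corrected 650 nm) after 4 h at 37 °C. Viable cells expressed as % of the DMSO control.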

NCI-H460 [2] = assay: Growth inhibition of human NCI-H460 cells at 10 uM after 48 hrs by WST-8 assay; type: functional; details: NCI-H460, 48 h, read-out: GI; method in brief: as §1
PANC-1 [3] = assay: Growth inhibition of human PANC1 cells at 10 uM after 48 hrs by WST-8 assay; type: functional; details: PANC-1, 48 h, read-out: GI; method in brief: as §1
HCT-116 [4] = assay: Growth inhibition of human HCT116 cells at 10 uM after 48 hrs by WST-8 assay; type: functional; details: HCT-116, 48 h, read-out: GI; method in brief: as §1
Calu-1 [5] = assay: Growth inhibition of human Calu1 cells at 10 uM after 48 hrs by WST-8 assay; type: functional; details: Calu-1, 48 h, read-out: GI; method in brief: as §1
HCT-116 [6] = assay: Cytotoxicity against human HCT116 cells after 48 hrs by WST-8 assay; type: functional, cell-based; details: HCT-116, 48 h
Method in brief: (§2)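 ATCC cells kept in DMEM with 10% FBS, penicillin/streptomycin at 37 °C, 5% CO2. Seeded 5×10^3/well and left overnight, then exposed to a range of concentrations with DMSO vehicle (≤0.1%) as control. After 48 h, CCK-8 (WST-8) was added for 4 h at 37 °C and A450 read, corrected to 650 nm. Viability is % of DMSO control. IC50 was taken from log cytotoxicity curves.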

Calu-1 [7] = assay: Cytotoxicity against human Calu1 cells after 48 hrs by WST-8 assay; type: functional, cell-based; details: Calu-1, 48 h; method in brief: as §2
MCF-10A = assay: Cytotoxicity against human MCF10A cells after 48 hrs by WST-8 assay; type: cell-based; method in brief: as §2
NCI-H460 [8] = assay: Cytotoxicity against human NCI-H460 cells after 48 hrs by WST-8 assay; type: functional, cell-based; details: NCI-H460, 48 h; method in brief: as §2
PANC-1 [9] = assay: Cytotoxicity against human PANC1 cells after 48 hrs by WST-8 assay; type: functional, cell-based; details: PANC-1, 48 h; method in brief: as §2
ACHN [10] = assay: Cytotoxicity against human ACHN cells after 48 hrs by WST-8 assay; type: functional, cell-based; method in brief: as §2

Row | SMILES | inhibition of growth at 10 µM (ACHN [1]) [%] | inhibition of growth at 10 µM (NCI-H460 [2]) [%] | inhibition of growth at 10 µM (PANC-1 [3]) [%] | inhibition of growth at 10 µM (HCT-116 [4]) [%] | inhibition of growth at 10 µM (Calu-1 [5]) [%] | IC50 (HCT-116 [6]) [µM] | IC50 (Calu-1 [7]) [µM] | IC50 (MCF-10A) [µM] | IC50 (NCI-H460 [8]) [µM] | IC50 (PANC-1 [9]) [µM] | IC50 (ACHN [10]) [µM]
1 | CC(C)CC(=O)c1c(O)c(C=O)c(O)c(C(c2ccc(OCc3ccccc3)cc2)c2c(O)c(C=O)c(O)c(C(=O)CC(C)C)c2O)c1O | 44 | 49 | 6 | 48 | 30 | – | – | – | – | – | –
2 | CC(=O)c1c(O)c(C(C)=O)c(O)c(C(c2cccs2)c2c(O)c(C(C)=O)c(O)c(C(C)=O)c2O)c1O | 57 | 54 | 64 | 55 | 0 | 9.9 | 9.7 | > 30 | 8.9 | 9.4 | 9.2
3 | CC(C)CC(=O)c1c(O)c(C(=O)CC(C)C)c(O)c(C(c2cc3ccccc3s2)c2c(O)c(C(=O)CC(C)C)c(O)c(C(=O)CC(C)C)c2O)c1O | 54 | 54 | 59 | 65 | 54 | 9.8 | 9.5 | > 30 | 9.7 | 9.8 | 9.9
4 | CC(C)CC(=O)c1c(O)c(C(=O)CC(C)C)c(O)c(C(c2ncc[nH]2)c2c(O)c(C(=O)CC(C)C)c(O)c(C(=O)CC(C)C)c2O)c1O | 0 | 15 | 0 | 0 | 11 | – | – | – | – | – | –
5 | CC(C)CC(=O)c1c(O)c(C(=O)CC(C)C)c(O)c(C(c2ccc(C(F)(F)F)cc2C(F)(F)F)c2c(O)c(C(=O)CC(C)C)c(O)c(C(=O)CC(C)C)c2O)c1O | 57 | 64 | 60 | 61 | 65 | 9.2 | 8.5 | 27.6 | 8.6 | 8.3 | 8.8
6 | CC(=O)c1c(O)cc(O)c(C(C)=O)c1O | 44 | 25 | 0 | 0 | 0 | – | – | – | – | – | –
7 | CC(C)CC(=O)c1c(O)c(Cc2c(O)c(C(=O)CC(C)C)c(O)c(C(=O)CC(C)C)c2O)c(O)c(C(=O)CC(C)C)c1O | 35 | 3 | 0 | 1 | 7 | – | – | – | – | – | –
8 | CCC(c1c(O)c(C(=O)CC(C)C)c(O)c(C(=O)CC(C)C)c1O)c1c(O)c(C(=O)CC(C)C)c(O)c(C(=O)CC(C)C)c1O | 0 | 10 | 0 | 22 | 10 | – | – | – | – | – | –
9 | CC(C)CC(=O)c1c(O)c(C=O)c(O)c(Cc2c(O)c(C=O)c(O)c(C(=O)CC(C)C)c2O)c1O | 35 | 0 | 15 | 9 | 29 | – | – | – | – | – | –
10 | CC(C)CC(=O)c1c(O)c(C(=O)CC(C)C)c(O)c(C(c2ccc3c(c2)Cc2ccccc2-3)c2c(O)c(C(=O)CC(C)C)c(O)c(C(=O)CC(C)C)c2O)c1O | 17 | 15 | 18 | 0 | 0 | – | – | – | – | – | –
11 | CC(C)CC(=O)c1c(O)c(C=O)c(O)c(C(c2ncc[nH]2)c2c(O)c(C=O)c(O)c(C(=O)CC(C)C)c2O)c1O | 38 | 22 | 0 | 18 | 0 | – | – | – | – | – | –
12 | CC(=O)c1c(O)c(C(C)=O)c(O)c(C(c2ccccc2)c2c(O)c(C(C)=O)c(O)c(C(C)=O)c2O)c1O | 29 | 29 | 0 | 0 | 47 | – | – | – | – | – | –
13 | CC(C)C(=O)c1c(O)cc(O)c(C(=O)C(C)C)c1O | 33 | 22 | 0 | 0 | 15 | – | – | – | – | – | –
14 | CC(C)CC(=O)c1c(O)c(C=O)c(O)c(C(c2ccncc2)c2c(O)c(C=O)c(O)c(C(=O)CC(C)C)c2O)c1O | 21 | 0 | 5 | 0 | 17 | – | – | – | – | – | –
15 | CC(C)CC(=O)c1c(O)c(C(=O)CC(C)C)c(O)c(C(c2cccs2)c2c(O)c(C(=O)CC(C)C)c(O)c(C(=O)CC(C)C)c2O)c1O | 50 | 54 | 60 | 57 | 62 | 8.9 | 8.9 | > 30 | 9.1 | 8.5 | > 10
16 | CC(C)CC(=O)c1c(O)c(C=O)c(O)c(C(c2cc3ccccc3o2)c2c(O)c(C=O)c(O)c(C(=O)CC(C)C)c2O)c1O | 6 | 5 | 0 | 11 | 2 | – | – | – | – | – | –
17 | CC(=O)c1c(O)c(C(C)=O)c(O)c(C(c2ccccn2)c2c(O)c(C(C)=O)c(O)c(C(C)=O)c2O)c1O | 12 | 0 | 0 | 11 | 24 | – | – | – | – | – | –
18 | CC(C)CC(=O)c1c(O)c(C=O)c(O)c(C(c2ccc(-c3ccccc3)cc2)c2c(O)c(C=O)c(O)c(C(=O)CC(C)C)c2O)c1O | 0 | 28 | 0 | 5 | 0 | – | – | – | – | – | –
19 | CC(C)C(=O)c1c(O)c(Cc2c(O)c(C(=O)C(C)C)c(O)c(C(=O)C(C)C)c2O)c(O)c(C(=O)C(C)C)c1O | 30 | 25 | 12 | 6 | 16 | – | – | – | – | – | –
20 | CC(C)CC(=O)c1c(O)c(C(=O)CC(C)C)c(O)c(C(c2cc3ccccc3o2)c2c(O)c(C(=O)CC(C)C)c(O)c(C(=O)CC(C)C)c2O)c1O | 7 | 37 | 0 | 20 | 56 | – | – | – | – | – | –
21 | CC(=O)c1c(O)c(C(C)=O)c(O)c(C(C)c2c(O)c(C(C)=O)c(O)c(C(C)=O)c2O)c1O | 19 | 0 | 0 | 3 | 38 | – | – | – | – | – | –
22 | CC(C)CC(=O)c1c(O)c(C(=O)CC(C)C)c(O)c(C(c2c(O)c(C(=O)CC(C)C)c(O)c(C(=O)CC(C)C)c2O)c2cccc3ccccc23)c1O | 6 | 26 | 17 | 0 | 15 | – | – | – | – | – | –
23 | CC(C)CC(=O)c1c(O)cc(O)c(C(=O)CC(C)C)c1O | 30 | 46 | 0 | 55 | 0 | – | – | – | – | – | –
24 | CC(=O)c1c(O)c(Cc2c(O)c(C(C)=O)c(O)c(C(C)=O)c2O)c(O)c(C(C)=O)c1O | 46 | 0 | 22 | 8 | 39 | – | – | – | – | – | –
25 | CC(C)CC(=O)c1c(O)c(C(=O)CC(C)C)c(O)c(C(C)c2c(O)c(C(=O)CC(C)C)c(O)c(C(=O)CC(C)C)c2O)c1O | 11 | 12 | 0 | 25 | 12 | – | – | – | – | – | –
26 | CC(C)CC(=O)c1c(O)c(C(=O)CC(C)C)c(O)c(C(c2c(O)c(C(=O)CC(C)C)c(O)c(C(=O)CC(C)C)c2O)C2CCCCC2)c1O | 14 | 29 | 0 | 0 | 18 | – | – | – | – | – | –
27 | CC(C)CC(=O)c1c(O)c(C=O)c(O)c(C(c2ccc(C(F)(F)F)cc2C(F)(F)F)c2c(O)c(C=O)c(O)c(C(=O)CC(C)C)c2O)c1O | 0 | 5 | 0 | 14 | 6 | – | – | – | – | – | –
